Measurements from ChEMBL document CHEMBL1151991, “Cytotoxic guanidine alkaloids from Pterogyne nitens” (J Nat Prod, 2009).
Values after ≈ are worked out from the molar mass of the structure shown.

What was measured:
Type in all cases: functional, cell-based
HL-60 = test: Cytotoxicity against human HL60 cells after 3 days by MTT assay; details: HL-60, 72 h
How it was run: (§1)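 Cells kept in RPMI-1640 with 10% fetal calf serum, 2 mM glutamine, streptomycin and penicillin at 37 °C, 5% CO2. Seeded at 10^5 cells/well (adherent) or 0.3 × 10^6 cells/well (suspension). […] Medium then replaced by 0.5 mg/mL MTT for 3 h, formazan dissolved in DMSO, absorbance read. IC50 by modified NCI protocol.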

HCT-8 = test: Cytotoxicity against human HCT8 cells after 3 days by MTT assay; details: HCT-8, 72 h; how it was run: as §1
MDA-MB-435 = test: Cytotoxicity against human MDA-MB-435 cells after 3 days by MTT assay; details: MDA-MB-435, 72 h
How it was run: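 Seeded at 10^5 cells/well (adherent) or 0.3 × 10^6 cells/well (suspension). Medium then replaced by 0.5 mg/mL MTT for 3 h, formazan dissolved in DMSO, absorbance read. IC50 by modified NCI protocol.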

SF-295 = test: Cytotoxicity against human SF295 cells after 3 days by MTT assay; details: SF-295, 72 h; how it was run: as §1

Row | Structure (SMILES) | IC50 (HL-60) | IC50 (HCT-8) | IC50 (MDA-MB-435) | IC50 (SF-295)
1 | CC(C)=CCN=C(N)N [GALEGINE] | > 5 µg/mL | > 5 µg/mL | > 5 µg/mL | > 5 µg/mL
2 | CC(C)=CCC/C(C)=C/CN=C(N)N [NITENSIDINE D] | > 5 µg/mL | > 5 µg/mL | > 5 µg/mL | > 5 µg/mL
3 | CC(C)=C/C=C/C1(C)CCN=C(N)N1 (stereo not given) [NITENSIDINE E] | 3.6 µg/mL (≈ 18.6 µM) | > 5 µg/mL | > 5 µg/mL | 4.9 µg/mL (≈ 25.3 µM)
4 | CC(C)=CCNC(=N)NCC=C(C)C [PTEROGYNIDINE] | > 5 µg/mL | > 5 µg/mL | > 5 µg/mL | > 5 µg/mL
5 | CC(C)=CCN(CC=C(C)C)C(=N)N [PTEROGYNINE] | > 5 µg/mL | > 5 µg/mL | > 5 µg/mL | > 5 µg/mL
